Data published in paper PMC3902791 (Molecular imaging and biology : MIB : the official …, 2012).
Several values for one entry are separate records, joined by “and”; a condition that tells them apart may be missing. Identical values can stand only once. Like-named read-outs stand apart in the source and are kept apart here.

Parameters: species or system human
Summary of the method: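 Organ time–activity curves came from whole-body scan VOI data. These were fitted mono-exponentially in five animals; in the sixth, with two scans, a linear fit to the log values was used. Time-integrated activity coefficients were scaled by the ratio of body-mass-normalised human to CT-derived macaque organ masses. Intestinal values were split in thirds across small intestine, ULI and LLI. Organ doses (mSv/MBq) were computed per animal with the OLINDA/EXM 1.1 adult male model.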

Structure (SMILES): O=C(O)C[18F] [^18F-FACE, ^18F-fluoroacetate]
- Dose to adult human model, Total body (All, Mean±SD): 0.011±0.002 mSv/MBq
- ED effective dose, adult human model (All, Mean±SD): 0.0211 mSv/MBq and 0.021±0.004 mSv/MBq
- EDE effective dose equivalent, adult human model (All, Mean±SD): 0.023±0.004 mSv/MBq
- Organ dose to adult human model, Adrenals (All, Mean±SD): 0.013±0.002 mSv/MBq
- Organ dose to adult human model, Brain (All, Mean±SD): 0.00762 mSv/MBq and 0.008±0.002 mSv/MBq
- Organ dose to adult human model, Breasts (All, Mean±SD): 0.00774 mSv/MBq and 0.008±0.001 mSv/MBq
- Organ dose to adult human model, Gallbladder wall (All, Mean±SD): 0.0288 mSv/MBq and 0.029±0.010 mSv/MBq
- Organ dose to adult human model, Heart wall (All, Mean±SD): 0.025±0.010 mSv/MBq
- Organ dose to adult human model, Kidneys (All, Mean±SD): 0.0342 mSv/MBq and 0.034±0.008 mSv/MBq
- Organ dose to adult human model, LLI wall (lower large intestine) (All, Mean±SD): 0.075±0.027 mSv/MBq
- Organ dose to adult human model, Liver (All, Mean±SD): 0.0307 mSv/MBq and 0.031±0.021 mSv/MBq
- Organ dose to adult human model, Lungs (All, Mean±SD): 0.010±0.002 mSv/MBq
- Organ dose to adult human model, Muscle (All, Mean±SD): 0.010±0.002 mSv/MBq
- Organ dose to adult human model, Osteogenic cells (All, Mean±SD): 0.014±0.003 mSv/MBq
- Organ dose to adult human model, Ovaries (All, Mean±SD): 0.016±0.002 mSv/MBq
- Organ dose to adult human model, Pancreas (All, Mean±SD): 0.013±0.002 mSv/MBq
- Organ dose to adult human model, Red marrow (All, Mean±SD): 0.0102 mSv/MBq and 0.010±0.002 mSv/MBq
- Organ dose to adult human model, Skin (All, Mean±SD): 0.007±0.001 mSv/MBq
- Organ dose to adult human model, Small intestine (All, Mean±SD): 0.037±0.011 mSv/MBq
- Organ dose to adult human model, Spleen (All, Mean±SD): 0.011±0.002 mSv/MBq
- Organ dose to adult human model, Stomach wall (All, Mean±SD): 0.012±0.002 mSv/MBq
- Organ dose to adult human model, Testes (All, Mean±SD): 0.009±0.001 mSv/MBq
- Organ dose to adult human model, Thymus (All, Mean±SD): 0.010±0.002 mSv/MBq
- Organ dose to adult human model, Thyroid (All, Mean±SD): 0.00888 mSv/MBq and 0.009±0.002 mSv/MBq
- Organ dose to adult human model, ULI wall (upper large intestine) (All, Mean±SD): 0.056±0.019 mSv/MBq
- Organ dose to adult human model, Urinary bladder wall (All, Mean±SD): 0.021±0.010 mSv/MBq
- Organ dose to adult human model, Uterus (All, Mean±SD): 0.014±0.003 mSv/MBq
- Dose to adult human model, Total body (Female, Mean±SD): 0.010±0.002 mSv/MBq
- ED effective dose, adult human model (Female, Mean±SD): 0.018±0.001 mSv/MBq
- EDE effective dose equivalent, adult human model (Female, Mean±SD): 0.020±0.001 mSv/MBq
- Organ dose to adult human model, Adrenals (Female, Mean±SD): 0.012±0.002 mSv/MBq
- Organ dose to adult human model, Brain (Female, Mean±SD): 0.007±0.002 mSv/MBq
- Organ dose to adult human model, Breasts (Female, Mean±SD): 0.007±0.002 mSv/MBq
- Organ dose to adult human model, Gallbladder wall (Female, Mean±SD): 0.031±0.013 mSv/MBq
- Organ dose to adult human model, Heart wall (Female, Mean±SD): 0.019±0.006 mSv/MBq
- Organ dose to adult human model, Kidneys (Female, Mean±SD): 0.031±0.010 mSv/MBq
- Organ dose to adult human model, LLI wall (lower large intestine) (Female, Mean±SD): 0.058±0.005 mSv/MBq
- Organ dose to adult human model, Liver (Female, Mean±SD): 0.021 ±0.009 mSv/MBq
- Organ dose to adult human model, Lungs (Female, Mean±SD): 0.009±0.002 mSv/MBq
- Organ dose to adult human model, Muscle (Female, Mean±SD): 0.009±0.002 mSv/MBq
- Organ dose to adult human model, Osteogenic cells (Female, Mean±SD): 0.014±0.004 mSv/MBq
- Organ dose to adult human model, Ovaries (Female, Mean±SD): 0.016±0.002 mSv/MBq
- Organ dose to adult human model, Pancreas (Female, Mean±SD): 0.012±0.002 mSv/MBq
- Organ dose to adult human model, Red marrow (Female, Mean±SD): 0.009±0.002 mSv/MBq
- Organ dose to adult human model, Skin (Female, Mean±SD): 0.007±0.002 mSv/MBq
- Organ dose to adult human model, Small intestine (Female, Mean±SD): 0.030±0.002 mSv/MBq
- Organ dose to adult human model, Spleen (Female, Mean±SD): 0.010±0.003 mSv/MBq
- Organ dose to adult human model, Stomach wall (Female, Mean±SD): 0.011±0.002 mSv/MBq
- Organ dose to adult human model, Thymus (Female, Mean±SD): 0.009±0.002 mSv/MBq
- Organ dose to adult human model, Thyroid (Female, Mean±SD): 0.009±0.003 mSv/MBq
- Organ dose to adult human model, ULI wall (upper large intestine) (Female, Mean±SD): 0.044±0.003 mSv/MBq
- Organ dose to adult human model, Urinary bladder wall (Female, Mean±SD): 0.017±0.004 mSv/MBq
- Organ dose to adult human model, Uterus (Female, Mean±SD): 0.014±0.003 mSv/MBq
- Dose to adult human model, Total body (Male, Mean±SD): 0.012±0.001 mSv/MBq
- ED effective dose, adult human model (Male, Mean±SD): 0.025±0.003 mSv/MBq
- EDE effective dose equivalent, adult human model (Male, Mean±SD): 0.027±0.003 mSv/MBq
- Organ dose to adult human model, Adrenals (Male, Mean±SD): 0.014±0.002 mSv/MBq
- Organ dose to adult human model, Brain (Male, Mean±SD): 0.008±0.001 mSv/MBq
- Organ dose to adult human model, Breasts (Male, Mean±SD): 0.008±0.001 mSv/MBq
- Organ dose to adult human model, Gallbladder wall (Male, Mean±SD): 0.027±0.008 mSv/MBq
- Organ dose to adult human model, Heart wall (Male, Mean±SD): 0.031±0.010 mSv/MBq
- Organ dose to adult human model, Kidneys (Male, Mean±SD): 0.037±0.008 mSv/MBq
- Organ dose to adult human model, LLI wall (lower large intestine) (Male, Mean±SD): 0.091±0.031 mSv/MBq
- Organ dose to adult human model, Liver (Male, Mean±SD): 0.040±0.026 mSv/MBq
- Organ dose to adult human model, Lungs (Male, Mean±SD): 0.010±0.001 mSv/MBq
- Organ dose to adult human model, Muscle (Male, Mean±SD): 0.010±0.001 mSv/MBq
- Organ dose to adult human model, Osteogenic cells (Male, Mean±SD): 0.015±0.001 mSv/MBq
- Organ dose to adult human model, Pancreas (Male, Mean±SD): 0.015±0.001 mSv/MBq
- Organ dose to adult human model, Red marrow (Male, Mean±SD): 0.011±0.001 mSv/MBq
- Organ dose to adult human model, Skin (Male, Mean±SD): 0.008±0.001 mSv/MBq
- Organ dose to adult human model, Small intestine (Male, Mean±SD): 0.044±0.012 mSv/MBq
- Organ dose to adult human model, Spleen (Male, Mean±SD): 0.012±0.001 mSv/MBq
- Organ dose to adult human model, Stomach wall (Male, Mean±SD): 0.013±0.001 mSv/MBq
- Organ dose to adult human model, Testes (Male, Mean±SD): 0.009±0.001 mSv/MBq
- Organ dose to adult human model, Thymus (Male, Mean±SD): 0.010±0.001 mSv/MBq
- Organ dose to adult human model, Thyroid (Male, Mean±SD): 0.009±0.001 mSv/MBq
- Organ dose to adult human model, ULI wall (upper large intestine) (Male, Mean±SD): 0.068±0.021 mSv/MBq
- Organ dose to adult human model, Urinary bladder wall (Male, Mean±SD): 0.025±0.015 mSv/MBq
- estimated effective dose for an adult human (administration of 185–370 MBq): 3.90–7.81 mSv
- radiation absorbed dose, intestines (adult male model): 0.0366–0.0745 mSv/MBq
- Dose to adult human model, Total body (from animal 1, male): 0.012 mSv/MBq
- ED effective dose, adult human model (from animal 1, male): 0.022 mSv/MBq
- EDE effective dose equivalent, adult human model (from animal 1, male): 0.024 mSv/MBq
- Organ dose to adult human model, Adrenals (from animal 1, male): 0.016 mSv/MBq
- Organ dose to adult human model, Brain (from animal 1, male): 0.007 mSv/MBq
- Organ dose to adult human model, Breasts (from animal 1, male): 0.008 mSv/MBq
- Organ dose to adult human model, Gallbladder wall (from animal 1, male): 0.031 mSv/MBq
- Organ dose to adult human model, Heart wall (from animal 1, male): 0.035 mSv/MBq
- Organ dose to adult human model, Kidneys (from animal 1, male): 0.046 mSv/MBq
- Organ dose to adult human model, LLI wall (lower large intestine) (from animal 1, male): 0.058 mSv/MBq
- Organ dose to adult human model, Liver (from animal 1, male): 0.067 mSv/MBq
- Organ dose to adult human model, Lungs (from animal 1, male): 0.011 mSv/MBq
- Organ dose to adult human model, Muscle (from animal 1, male): 0.010 mSv/MBq
- Organ dose to adult human model, Osteogenic cells (from animal 1, male): 0.014 mSv/MBq
- Organ dose to adult human model, Pancreas (from animal 1, male): 0.016 mSv/MBq
- Organ dose to adult human model, Red marrow (from animal 1, male): 0.011 mSv/MBq
- Organ dose to adult human model, Skin (from animal 1, male): 0.007 mSv/MBq
- Organ dose to adult human model, Small intestine (from animal 1, male): 0.031 mSv/MBq
- Organ dose to adult human model, Spleen (from animal 1, male): 0.012 mSv/MBq
- Organ dose to adult human model, Stomach wall (from animal 1, male): 0.013 mSv/MBq
- Organ dose to adult human model, Testes (from animal 1, male): 0.009 mSv/MBq
- Organ dose to adult human model, Thymus (from animal 1, male): 0.010 mSv/MBq
- Organ dose to adult human model, Thyroid (from animal 1, male): 0.009 mSv/MBq
- Organ dose to adult human model, ULI wall (upper large intestine) (from animal 1, male): 0.045 mSv/MBq
- Organ dose to adult human model, Urinary bladder wall (from animal 1, male): 0.042 mSv/MBq
- Dose to adult human model, Total body (from animal 2, male): 0.012 mSv/MBq
- ED effective dose, adult human model (from animal 2, male): 0.025 mSv/MBq
- EDE effective dose equivalent, adult human model (from animal 2, male): 0.027 mSv/MBq
- Organ dose to adult human model, Adrenals (from animal 2, male): 0.014 mSv/MBq
- Organ dose to adult human model, Brain (from animal 2, male): 0.007 mSv/MBq
- Organ dose to adult human model, Breasts (from animal 2, male): 0.008 mSv/MBq
- Organ dose to adult human model, Gallbladder wall (from animal 2, male): 0.033 mSv/MBq
- Organ dose to adult human model, Heart wall (from animal 2, male): 0.038 mSv/MBq
- Organ dose to adult human model, Kidneys (from animal 2, male): 0.032 mSv/MBq
- Organ dose to adult human model, LLI wall (lower large intestine) (from animal 2, male): 0.096 mSv/MBq
- Organ dose to adult human model, Liver (from animal 2, male): 0.041 mSv/MBq
